From ChEMBL document CHEMBL3997779, “Rhodamine B conjugates of triterpenoic acids are cytotoxic mitocans even at nanomolar concentrations” (Eur J Med Chem, 2017) come the findings set out here.

One data set has as its system A549. The experiment in a line: Cytotoxicity against human A549 cells after 96 hrs by SRB assay. The following applies: A549, 96 h. Format: functional, cell-based. The essentials:
(§1)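 EC50 from sulforhodamine B assay after 96 h exposure. Each value is averaged from three independent experiments, each run in triplicate, with 95% confidence interval. Assay cut-off 30 µM.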

The next data set has as its system HT-29. The experiment in a line: Cytotoxicity against human HT-29 cells after 96 hrs by SRB assay. In kind it is functional, cell-based. As to conditions: HT-29, 96 h. The essentials: as §1
A short description of data set [1]: Selectivity factor, ratio of EC50 for mouse NIH/3T3 cells to EC50 for human A2780 cells.
A short description of data set [2]: Drug uptake in mitochondria of human A2780 cells at 0.1 uM after 24 hrs by fluorescence and light microscopy. In kind it is ADME. The essentials:
(§2)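 Approx. 800,000 A2780 cells grown 24 h in 25 cm² flasks. Medium then replaced with compound-containing medium at 0.1 µM, or blank medium as control, for 24 h. Cells collected, centrifuged at 1200 rpm and 4 °C, and washed in PBS. Live cells stained with Hoechst 33342 (DNA) and rhodamine 123 (mitochondria), then imaged by fluorescence and light microscopy.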

A further data set relates to NIH3T3. The experiment in a line: Cytotoxicity against mouse NIH/3T3 cells after 96 hrs by SRB assay. Format: cell-based. The following applies: NIH3T3, 96 h. A digest of the protocol: as §1
Data set [3] has as its system A2780. The experiment in a line: Induction of necrosis in human A2780 cells at 0.1 uM after 24 hrs by annexin V/propidium iodide staining-based flow cytometric method relative to control. Format: functional, cell-based. The essentials:
(§3)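 A2780 cells treated at 0.1 µM, and at up to 0.4 µM, compared with untreated control. Stained with annexin V/propidium iodide and quantified by FACS.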

For data set [4], the system named is A2780. The experiment in a line: Cytotoxicity against human A2780 cells after 96 hrs by SRB assay. In kind it is functional, cell-based. The following applies: A2780, 96 h. The essentials: as §1
For data set [5], the system named is A2780. The experiment in a line: Induction of morphological changes in human A2780 cells at 0.1 uM after 24 hrs by rhodamine 123/Hoechst 33342 staining-based fluorescence microscopic method. In kind it is functional, cell-based. A digest of the protocol: as §2
Data set [6] deals with A2780. The experiment in a line: Induction of apoptosis in human A2780 cells at 0.1 to 0.4 uM after 24 hrs by annexin V/propidium iodide staining-based flow cytometric method relative to control. In kind it is functional, cell-based. A digest of the protocol: as §3
The next data set concerns MCF7. The experiment in a line: Cytotoxicity against human MCF7 cells after 96 hrs by SRB assay. Format: functional, cell-based. The following applies: MCF7, 96 h. A digest of the protocol: as §1
In a further data set the test system is 518A2. The experiment in a line: Cytotoxicity against human 518A2 cells after 96 hrs by SRB assay. In kind it is functional, cell-based. The following applies: 518A2, 96 h. A digest of the protocol: as §1
Another data set concerns 8505C. The experiment in a line: Cytotoxicity against human 8505C cells after 96 hrs by SRB assay. In kind it is functional, cell-based. The essentials: as §1

Activity calls are given as the source filed them.

With `CCN(CC)c1ccc2c(-c3ccccc3C(=O)N3CCN(C(=O)[C@]45CCC(C)(C)C[C@H]4C4=CC[C@@H]6[C@@]7(C)C[C@@H](OC(C)=O)[C@H](OC(C)=O)C(C)(C)[C@@H]7CC[C@@]6(C)[C@]4(C)CC5)CC3)c3ccc(=[N+](CC)CC)cc-3oc2c1.[Cl-]`, the concentration for a half-maximal effect (EC50) amounted to 186 nM in the data set on A549; 57 nM in the data set with HT-29; 334 nM in the data set on NIH3T3; 7 nM with A2780 [4]; 28 nM in the data set on MCF7; 11 nM in the data set with 518A2. The “Ratio EC50” value in [1] stood at 50. Further, in [2], the Drug uptake result is given as “Active”. Besides, in the data set on A2780 [3], the result was Active. Besides, the result with A2780 [5] and in the data set with A2780 [6] was inactive.
For the molecule `C=C(C)[C@@H]1CC[C@]2(C(=O)N3CCNCC3)CC[C@]3(C)[C@H](CC[C@@H]4[C@@]5(C)CC[C@H](OC(C)=O)C(C)(C)[C@@H]5CC[C@]43C)[C@@H]12`, the EC50 in the data set with A549 amounted to 2200 nM; in the data set on HT-29, 1000 nM; in the data set on NIH3T3, 900 nM; in the data set on A2780 [4], 1900 nM; in the data set on 8505C, 2200 nM; in the data set on MCF7 it was 1400 nM. In the data set on 518A2, the concentration giving a half-maximal response (EC50) is 1500 nM.
For `CC1(C)CC[C@]2(C(=O)O)CC[C@]3(C)C(=CC[C@@H]4[C@@]5(C)C[C@@H](O)[C@H](O)C(C)(C)[C@@H]5CC[C@]43C)[C@@H]2C1` [MASLINIC ACID], the EC50 is 23400 nM in the data set with A549; 28800 nM with HT-29; 21100 nM in the data set with NIH3T3; 19500 nM with A2780 [4]; 17000 nM in the data set on 8505C; over 30000 nM in the data set with MCF7. In the data set with 518A2, this molecule returned a concentration for a half-maximal effect (EC50) of 13700 nM.
In the case of `CC1(C)[C@@H](O)CC[C@]2(C)[C@H]3C(=O)C=C4[C@@H]5C[C@@](C)(C(=O)O)CC[C@]5(C)CC[C@@]4(C)[C@]3(C)CC[C@@H]12` [ENOXOLONE], the EC50 in the data set with A549 was over 30000 nM; with HT-29, over 30000 nM; in the data set on NIH3T3, 18700 nM; in the data set with A2780 [4], over 30000 nM; in the data set on 8505C, over 30000 nM; in the data set on MCF7, over 30000 nM. In addition, the 50% effective concentration (EC50) in the data set with 518A2 is over 30000 nM.
Take `CCN(CC)c1ccc2c(-c3ccccc3C(=O)N3CCN(C(=O)[C@]45CC[C@@H](C(C)=O)[C@@H]4[C@H]4CC[C@@H]6[C@@]7(C)CC[C@H](OC(C)=O)C(C)(C)[C@@H]7CC[C@@]6(C)[C@]4(C)CC5)CC3)c3ccc(=[N+](CC)CC)cc-3oc2c1`: the EC50 in the data set on A549 was 131 nM; with HT-29, 99 nM; with NIH3T3, 171 nM; with A2780 [4], 36 nM; with 8505C, 145 nM; in the data set with MCF7, 70 nM. Moreover, the EC50 in the data set on 518A2 worked out at 100 nM.
As for `CCN(CC)c1ccc2c(-c3ccccc3C(=O)O)c3ccc(=[N+](CC)CC)cc-3oc2c1` [RHODAMINE], the EC50 with A549, in the data set with HT-29, in the data set with NIH3T3, in the data set on A2780 [4], with 8505C and with MCF7 was over 30000 nM each time. For the same molecule, in the data set on 518A2, the EC50 is over 30000 nM.
For `CC(=O)O[C@@H]1C[C@]2(C)[C@H]3CC=C4[C@@H]5CC(C)(C)CC[C@]5(C(=O)N5CCNCC5)CC[C@@]4(C)[C@]3(C)CC[C@H]2C(C)(C)[C@H]1OC(C)=O`, the EC50 in the data set with A549 is 1500 nM; in the data set on HT-29 it was 1600 nM; in the data set with NIH3T3, 3200 nM; with A2780 [4], 1900 nM; in the data set with MCF7 it was 1000 nM.
As for `C=C(C)[C@@H]1CC[C@]2(C(=O)N3CCN(C(=O)c4ccccc4-c4c5ccc(=[N+](CC)CC)cc-5oc5cc(N(CC)CC)ccc45)CC3)CC[C@]3(C)[C@H](CC[C@@H]4[C@@]5(C)CC[C@H](OC(C)=O)C(C)(C)[C@@H]5CC[C@]43C)[C@@H]12`, the half-maximal effective concentration (EC50) in the data set with A549 stood at 176 nM; in the data set on HT-29, 151 nM; in the data set with NIH3T3, 208 nM; in the data set on A2780 [4], 50 nM; in the data set with 8505C, 62 nM; in the data set on MCF7 it was 81 nM. This molecule also showed a 50% effective concentration (EC50) in the data set on 518A2 of 46 nM.
Consider `CCN(CC)c1ccc2c(-c3ccccc3C(=O)N3CCN(C(=O)[C@]45CC[C@@H](C)[C@H](C)[C@H]4C4=CC[C@@H]6[C@@]7(C)CC[C@H](OC(C)=O)C(C)(C)[C@@H]7CC[C@@]6(C)[C@]4(C)CC5)CC3)c3ccc(=[N+](CC)CC)cc-3oc2c1`, for which the EC50 is 140 nM in the data set with A549; 83 nM in the data set with HT-29; 137 nM with NIH3T3; 38 nM in the data set with A2780 [4]; 47 nM in the data set on 8505C; 75 nM with MCF7. In the data set with 518A2, this molecule returned an EC50 of 47 nM.
`CC(=O)O[C@H]1CC[C@]2(C)[C@H]3C(=O)C=C4[C@@H]5C[C@@](C)(C(=O)N6CCNCC6)CC[C@]5(C)CC[C@@]4(C)[C@]3(C)CC[C@H]2C1(C)C`: the half-maximal effective concentration (EC50) with A549 turned out to be 10500 nM; with HT-29 it was 4500 nM; in the data set with NIH3T3, 8700 nM; in the data set with A2780 [4], 8200 nM; with 8505C it was 10000 nM; in the data set on MCF7, 8400 nM. A half-maximal effect with 518A2 (EC50) was put at 9400 nM.
Consider `C[C@H]1[C@H](C)CC[C@]2(C(=O)O)CC[C@]3(C)C(=CC[C@@H]4[C@@]5(C)CC[C@H](O)C(C)(C)[C@@H]5CC[C@]43C)[C@H]12` [URSOLIC ACID], for which the EC50 in the data set with NIH3T3 came to 18700 nM; in the data set with 518A2 it was 14700 nM.
As for `CC(=O)O[C@H]1CC[C@]2(C)[C@H]3CC=C4[C@@H]5CC(C)(C)CC[C@]5(C(=O)N5CCNCC5)CC[C@@]4(C)[C@]3(C)CC[C@H]2C1(C)C`, the EC50 with A549 was determined as 2300 nM; in the data set on HT-29, 1300 nM; in the data set with NIH3T3, 1700 nM; with A2780 [4], 1700 nM; in the data set on 8505C, 3800 nM; in the data set on MCF7 it was 1700 nM. Besides, a half-maximal response in the data set with 518A2 (EC50) required 2700 nM.
On to `CCN(CC)c1ccc2c(-c3ccccc3C(=O)N3CCN(C(=O)[C@]45CCC(C)(C)C[C@H]4C4=CC[C@@H]6[C@@]7(C)CC[C@H](OC(C)=O)C(C)(C)[C@@H]7CC[C@@]6(C)[C@]4(C)CC5)CC3)c3ccc(=[N+](CC)CC)cc-3oc2c1`, for which the concentration giving a half-maximal response (EC50) in the data set on A549 was 120 nM; in the data set with HT-29, 91 nM; in the data set on NIH3T3 it was 137 nM; in the data set with A2780 [4] it was 32 nM; in the data set with 8505C it was 45 nM; in the data set with MCF7, 62 nM. The same molecule registered a concentration giving a half-maximal response (EC50) in the data set on 518A2 of 43 nM.
Regarding `CC1(C)CC[C@]2(C(=O)O)CC[C@]3(C)C(=CC[C@@H]4[C@@]5(C)CC[C@H](O)C(C)(C)[C@@H]5CC[C@]43C)[C@@H]2C1` [OLEANOLIC_ACID], the EC50 with A549, in the data set with HT-29, in the data set with NIH3T3, with 8505C, in the data set on MCF7 and in the data set with 518A2 was over 30000 nM in each case.
Turning to `C=C(C)[C@@H]1CC[C@]2(C(=O)O)CC[C@]3(C)[C@H](CC[C@@H]4[C@@]5(C)CC[C@H](O)C(C)(C)[C@@H]5CC[C@]43C)[C@@H]12` [BETULINIC ACID], the EC50 amounted to 16100 nM in the data set with NIH3T3 and 9400 nM in the data set on 518A2.
Regarding `CC(=O)O[C@H]1CC[C@]2(C)[C@H]3CC=C4[C@@H]5[C@@H](C)[C@H](C)CC[C@]5(C(=O)N5CCNCC5)CC[C@@]4(C)[C@]3(C)CC[C@H]2C1(C)C`, the EC50 with A549 was found to be 3200 nM; with HT-29, 1900 nM; in the data set with NIH3T3, 2100 nM; with A2780 [4], 2100 nM; in the data set on 8505C it was 3500 nM; in the data set with MCF7, 2000 nM. In the data set on 518A2, this molecule returned an EC50 of 2600 nM.
For `CC(=O)O[C@H]1CC[C@]2(C)[C@H]3CC[C@@H]4[C@H]5[C@H](C(C)=O)CC[C@]5(C(=O)N5CCNCC5)CC[C@@]4(C)[C@]3(C)CC[C@H]2C1(C)C`, the EC50 with A549 was found to be 3900 nM; in the data set on HT-29 it was 2400 nM; in the data set with NIH3T3 it was 700 nM; in the data set with A2780 [4], 3100 nM; in the data set with 8505C, 3700 nM; in the data set with MCF7, 2800 nM. Further, in the data set on 518A2, the half-maximal effective concentration (EC50) stood at 2700 nM.
As to `CC(=O)[C@@H]1CC[C@]2(C(=O)O)CC[C@]3(C)[C@H](CC[C@@H]4[C@@]5(C)CC[C@H](O)C(C)(C)[C@@H]5CC[C@]43C)[C@@H]12` [PLATANIC ACID], the concentration giving a half-maximal response (EC50) with A549, with HT-29, in the data set with A2780 [4], in the data set with 8505C, with MCF7 and in the data set on 518A2 was over 30000 nM each time.
